From ChEMBL document CHEMBL1641400, “Synthesis of essramycin and comparison of its antibacterial activity” (J Nat Prod, 2010) come the findings set out here.

Series [1] in a line: Thermodynamic solubility in water after 72 hrs. The conditions noted are these: read-out: Therm_solubility. Format: physicochemical.
Series [2] in a line: Protein binding in LB assay broth (above 30 kDa) by ultra filtration method. Type of series: ADME. The conditions noted are these: read-out: PB (converted).
Series [3] can be described thus: Thermodynamic solubility in phosphate buffer at pH 7.4 after 72 hrs. Type of series: physicochemical. The conditions noted are these: read-out: Therm_solubility.
Series [4] is described as follows: Kinetic solubility in water. Type of series: physicochemical.
Series [5] can be described thus: Kinetic solubility in phosphate buffer at pH 7.4. Format: physicochemical.
The subject of series [6] is Escherichia coli. The experiment in a line: Antibacterial activity against Escherichia coli ATCC 25922 compound formulated with carboxymethylcellulose. Format: functional, organism-based.
Series [7] relates to Escherichia coli. Kind of series: Antibacterial activity against Escherichia coli ATCC 25922 after 24 hrs by disc diffusion assay. Type of series: functional, organism-based. The procedure, abridged:
(§1)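 LB broth cultures were grown to mid-log (OD600 ≈ 0.6) as for broth MIC and streaked as lawns on LB agar. Sterile filter paper discs were loaded with 10 µL of 2-fold serial dilutions (32 to 1 µg/mL) and placed on the lawns. Inhibition zones were measured after 24 h at 37 °C.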

For series [8], the system named is Klebsiella pneumoniae. Kind of series: Antibacterial activity against Klebsiella pneumoniae ATCC 700603 up to 64 ug/ml after 24 hrs by broth dilution assay. Format: functional, organism-based. The procedure, abridged:
(§2)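 Triplicate broth microdilution in LB and MH broths. Overnight LB cultures were diluted 40-fold into fresh broth and shaken 1 h at 37 °C to mid-log (OD600 ≈ 0.6). They were then diluted to 5 × 10⁵ cfu/mL into 2-fold serial dilutions from 64 to 0.03 µg/mL (≤1.28% DMSO) and held 24 h at 37 °C. MIC is the lowest concentration with no visible growth. Tetracycline, vancomycin and colistin served as positive controls.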

The next series concerns HepG2. Kind of series: Cytotoxicity against human HepG2 cells after 24 hrs by MTT assay. The conditions noted are these: HepG2, 24 h. Format: cell-based.
Series [9] relates to Staphylococcus aureus. The experiment in a line: Antibacterial activity against methicillin-susceptible Staphylococcus aureus ATCC 25923 compound formulated with carboxymethylcellulose. Format: functional, organism-based.
Series [10] concerns Staphylococcus aureus. The experiment in a line: Antibacterial activity against methicillin-susceptible Staphylococcus aureus ATCC 25923 after 24 hrs by disc diffusion assay. Type of series: functional, organism-based. An outline of the steps:
as §1

Series [11] deals with Enterococcus faecalis. Kind of series: Antibacterial activity against Enterococcus faecalis VanB ATCC 51299 after 24 hrs by disc diffusion assay. Type of series: functional, organism-based. The procedure, abridged: as §1
Series [12] deals with Staphylococcus aureus. Kind of series: Antibacterial activity against methicillin-susceptible Staphylococcus aureus ATCC 25923 up to 64 ug/ml after 24 hrs by broth dilution assay. Format: functional, organism-based. An outline of the steps:
as §2

The next series has as its system Bacillus subtilis. The experiment in a line: Antibacterial activity against Bacillus subtilis ATCC 6051 compound formulated with carboxymethylcellulose. Type of series: functional, organism-based.
For series [13], the system named is Escherichia coli. Kind of series: Antibacterial activity against Escherichia coli ATCC 25922 up to 64 ug/ml after 24 hrs by broth dilution assay. Type of series: functional, organism-based. The procedure, abridged:
as §2

Series [14] deals with Klebsiella pneumoniae. The experiment in a line: Antibacterial activity against Klebsiella pneumoniae ATCC 700603 after 24 hrs by disc diffusion assay. Type of series: functional, organism-based. An outline of the steps:
as §1

Series [15] concerns Pseudomonas aeruginosa. Kind of series: Antibacterial activity against Pseudomonas aeruginosa ATCC 10145 compound formulated with carboxymethylcellulose. Type of series: functional, organism-based.
Series [16] has as its system Acinetobacter baumannii. Kind of series: Antibacterial activity against Meropenem-resistant Acinetobacter baumannii after 24 hrs by disc diffusion assay. Type of series: functional, organism-based. The procedure, abridged:
(§3)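 LB-broth overnight cultures diluted 40-fold into fresh LB, shaken 1 h at 37 °C, to mid-log (OD600 ≈ 0.6). Lawn streaked on LB agar. Sterile filter-paper discs loaded with 10 µL of 2-fold serial dilutions, 32 to 1 µg/mL. Discs placed on plates, 24 h at 37 °C, then zone of inhibition measured.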

Series [17] relates to Acinetobacter baumannii. The experiment in a line: Antibacterial activity against Meropenem-resistant Acinetobacter baumannii up to 64 ug/ml after 24 hrs by broth dilution assay. Format: functional, organism-based. An outline of the steps:
(§4)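 Triplicate broth microdilution in LB and in MH broth. Overnight LB cultures diluted 40-fold into fresh broth, shaken 1 h at 37 °C to mid-log (OD600 ≈ 0.6), then diluted to 5 × 10⁵ cfu/mL. Added to 2-fold serial dilutions, 64 to 0.03 µg/mL, with DMSO at most 1.28%. Incubated 24 h at 37 °C; MIC is the lowest concentration with no visible growth. Tetracycline, vancomycin and colistin served as positive controls.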

The subject of series [18] is Enterococcus faecalis. The experiment in a line: Antibacterial activity against Enterococcus faecalis VanB ATCC 51299 up to 64 ug/ml after 24 hrs by broth dilution assay. Format: functional, organism-based. The procedure, abridged: as §2
In a further series the test system is HEK293. Kind of series: Cytotoxicity against HEK293 cells after 24 hrs by MTT assay. Type of series: cell-based. The conditions noted are these: Homo sapiens, HEK293, 24 h.
The subject of series [19] is Pseudomonas aeruginosa. Kind of series: Antibacterial activity against Meropenem-resistant Pseudomonas aeruginosa up to 64 ug/ml after 24 hrs by broth dilution assay. Type of series: functional, organism-based. The procedure, abridged:
as §4

The subject of series [20] is Pseudomonas aeruginosa. The experiment in a line: Antibacterial activity against Meropenem-resistant Pseudomonas aeruginosa after 24 hrs by disc diffusion assay. Format: functional, organism-based. An outline of the steps: as §3

In brackets after ≈: the same amount, converted by molar mass. Activity calls are given as the source filed them. No cut-off for these calls is given here. A value given as a limit tells only on which side of the number the result lay.

As to `Cc1cc(=O)n2nc(CC(=O)c3ccccc3)[nH]c2n1` [ESSRAMYCIN], the solubility thermodynamic at 72 h in series [1] worked out at 175 µg/mL (≈ 652 µM); in [3], 898 µg/mL (≈ 3350 µM). In [2], the fraction unbound was 0.93. The kinetic solubility in [4] and in [5] was 150 µg/mL (≈ 559 µM) throughout.
With `Cc1cc(=O)n2nc(CC(=O)c3ccccc3)nc2[nH]1` [ESSRAMYCIN], the inhibition entry in the series on Escherichia coli [6], with Escherichia coli [7], in the series on Klebsiella pneumoniae [8], in the series with Staphylococcus aureus [9], with Staphylococcus aureus [10] and with Enterococcus faecalis [11] was “inactive” in each case. Further, the inhibition entry in the series with Staphylococcus aureus [12], in the series on Bacillus subtilis, with Escherichia coli [13], with Klebsiella pneumoniae [14], in the series on Pseudomonas aeruginosa [15] and in the series with Acinetobacter baumannii [16] was “inactive” throughout. In addition, the inhibition entry in the series on Acinetobacter baumannii [17], in the series with Enterococcus faecalis [18], in the series with Pseudomonas aeruginosa [19] and with Pseudomonas aeruginosa [20] was “inactive” throughout. Besides, the IC50 in the series on HepG2 and in the series on HEK293 was > 200 µM each time.
